Each block holds one compound with its values, some of them ahead of it.
Legend:
[1] = Ratio of drug level in brain to plasma in wild type MDR1a-expressing mouse at 1 mg/kg, iv measured after 4 hrs; type: ADME, organism-based; set-up: dose 1 mg/kg, route intravenous; details: brain and plasma, read-out: BPR
Summary of the method: (§1)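 Single iv dose of 1 mg/kg given to wild-type and P-gp deficient CF-1 mice. Parent levels in plasma and brain determined 4 h postdose. Brain-to-plasma ratio calculated from these levels.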

[2] = Plasma clearance in rhesus monkey at 0.4 mg/kg, po; type: ADME, organism-based, Macaca mulatta; set-up: dose 0.4 mg/kg, route oral
Summary of the method: (§2)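 Male Sprague-Dawley rats received 1 mg/kg iv and 2 mg/kg po. Male beagle dogs and rhesus monkeys received 0.2 mg/kg iv and 0.4 mg/kg po. The iv solution was EtOH/PEG400/water, 20:50:30 v/v/v for rats and 20:40:40 v/v/v for dogs and monkeys. The oral solution was Imwitor742/Tween-80 (1:1 w/w) for all species.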

[3] = Drug level in diet-induced obese rat plasma at 0.3 mg/kg, po measured after 18 hrs of last dose on day 13; type: ADME, organism-based; set-up: dose 0.3 mg/kg, route oral; details: read-out: Drug uptake
Summary of the method: (§3)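 At end of 13-day chronic efficacy study in DIO rats dosed orally at 0.3 mg/kg, plasma and brain drug levels measured 18 h after last dose.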

[4] = Drug level in diet-induced obese rat brain at 0.3 mg/kg, po measured after 18 hrs of last dose on day 13; type: ADME, organism-based; set-up: dose 0.3 mg/kg, route oral; details: read-out: Drug uptake; summary of the method: as §3
[5] = Ratio of drug level in brain to plasma in diet-induced obese rat at 0.3 mg/kg, po measured after 18 hrs of last dose on day 13; type: ADME, organism-based; set-up: dose 0.3 mg/kg, route oral; details: brain and plasma, read-out: BPR
Summary of the method: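 DIO rats dosed daily for 13 days at 0.3 mg/kg in the chronic efficacy study. Plasma and brain levels determined 18 h after the last dose. Brain/plasma exposure ratio calculated.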

[6] = Drug level in diet-induced obese rat plasma at 0.3 mg/kg, po measured after 24 hrs of last dose on day 13; type: ADME, organism-based; set-up: dose 0.3 mg/kg, route oral; details: read-out: Drug uptake
Summary of the method: (§4)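 Separate parallel 13-day pharmacokinetic study in DIO rats at 0.3 mg/kg; plasma and brain levels determined 24 h after last dose.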

[7] = Drug level in diet-induced obese rat brain at 0.3 mg/kg, po measured after 24 hrs of last dose on day 13; type: ADME, organism-based; set-up: dose 0.3 mg/kg, route oral; details: read-out: Drug uptake; summary of the method: as §4
[8] = Ratio of drug level in brain to plasma in diet-induced obese rat at 0.3 mg/kg, po measured after 24 hrs of last dose on day 13; type: ADME, organism-based; set-up: dose 0.3 mg/kg, route oral; details: brain and plasma, read-out: BPR
Summary of the method: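 Separate 13-day parallel pharmacokinetic study in DIO rats at 0.3 mg/kg. Plasma and brain exposures determined 24 h after the last dose. Brain/plasma ratio calculated.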

[9] = Metabolic stability in bile-duct cannulated rat bile assessed as compound remaining at 2 mg/kg, po up to 72 hrs; type: ADME, organism-based; set-up: dose 2 mg/kg, route oral; details: read-out: Stability
Summary of the method: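 [3H]-labelled compound formulated in Imwitor 742/Tween-80 (1:1), given orally at 2 mg/kg to bile duct-cannulated rats; bile, feces and urine collected over 72 h; radioactivity recovery and radioprofiles of parent and metabolites determined.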

[10] = Drug level in wild type MDR1a-expressing mouse plasma at 1 mg/kg, iv measured after 4 hrs; type: ADME, organism-based; set-up: dose 1 mg/kg, route intravenous; details: read-out: Drug uptake
Summary of the method: (§5)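 Single iv 1 mg/kg to wild-type and P-gp deficient CF-1 mice; parent levels in plasma and brain measured 4 h postdose; brain/plasma ratio calculated.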

[11] = Drug level in wild type MDR1a-expressing mouse brain at 1 mg/kg, iv measured after 4 hrs; type: ADME, organism-based; set-up: dose 1 mg/kg, route intravenous; details: read-out: Drug uptake; summary of the method: as §5
[12] = Drug level in P-gp deficient CF1 mouse plasma at 1 mg/kg, iv measured after 4 hrs; type: ADME, organism-based; set-up: dose 1 mg/kg, route intravenous; details: read-out: Drug uptake; summary of the method: as §5
[13] = Drug level in P-gp deficient CF1 mouse brain at 1 mg/kg, iv measured after 4 hrs; type: ADME, organism-based; set-up: dose 1 mg/kg, route intravenous; details: read-out: Drug uptake; summary of the method: as §5
[14] = Ratio of drug level in brain to plasma in P-gp deficient CF1 mouse at 1 mg/kg, iv measured after 4 hrs; type: ADME, organism-based; set-up: dose 1 mg/kg, route intravenous; details: brain and plasma, read-out: BPR; summary of the method: as §1
[15] = Plasma clearance in Sprague-Dawley rat at 1 mg/kg, iv and 2 mg/kg, po; type: ADME, organism-based; summary of the method: as §2
[16] = Volume of distribution at steady state in Sprague-Dawley rat at 1 mg/kg, iv and 2 mg/kg, po; type: ADME, organism-based; details: in vivo, read-out: Vdss; summary of the method: as §2
[17] = Half life in Sprague-Dawley rat at 1 mg/kg, iv and 2 mg/kg, po; type: ADME, organism-based; details: in vivo
Summary of the method: (§6)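 Male Sprague-Dawley rats dosed 1 mg/kg iv and 2 mg/kg po; male beagle dogs and rhesus monkeys 0.2 mg/kg iv and 0.4 mg/kg po. Iv vehicle EtOH/PEG400/water 20:50:30 (rat) or 20:40:40 v/v/v (dog, monkey); oral vehicle Imwitor 742/Tween-80 1:1 w/w. Clearance, Vdss, t1/2, Cmax, F and dose-normalized oral AUC derived.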

[18] = Bioavailability in Sprague-Dawley rat at 1 mg/kg, iv and 2 mg/kg, po; type: ADME, organism-based; details: in vivo; summary of the method: as §6
[19] = tested on: Rattus norvegicus; assay: Dose normalized AUC in Sprague-Dawley rat assessed as per mg of plasma protein at 2 mg/kg, po; type: ADME, organism-based; set-up: dose 2 mg/kg, route oral; details: in vivo
[20] = Cmax in Sprague-Dawley rat at 1 mg/kg, iv and 2 mg/kg, po; type: ADME, organism-based; details: in vivo; summary of the method: as §6
[21] = Plasma clearance in Beagle dog at 0.2 mg/kg, iv; type: ADME, organism-based, Canis lupus familiaris; set-up: dose 0.2 mg/kg, route intravenous; summary of the method: as §2
[22] = Volume of distribution at steady state in Beagle dog at 0.2 mg/kg, iv; type: ADME, organism-based, Canis lupus familiaris; set-up: dose 0.2 mg/kg, route intravenous; details: in vivo, read-out: Vdss; summary of the method: as §2
[23] = Half life in Beagle dog at 0.2 mg/kg, iv; type: ADME, organism-based, Canis lupus familiaris; set-up: dose 0.2 mg/kg, route intravenous; details: in vivo; summary of the method: as §6
[24] = Bioavailability in Beagle dog at 0.2 mg/kg, iv; type: ADME, organism-based, Canis lupus familiaris; details: in vivo; summary of the method: as §6
[25] = tested on: Rhesus monkey; assay: Volume of distribution at steady state in rhesus monkey at 0.4 mg/kg, po; type: ADME, organism-based, Macaca mulatta; set-up: dose 0.4 mg/kg, route oral; details: in vivo; summary of the method: as §2
[26] = Half life in rhesus monkey at 0.4 mg/kg, po; type: ADME, organism-based, Macaca mulatta; set-up: dose 0.4 mg/kg, route oral; details: in vivo; summary of the method: as §6
[27] = Cmax in rhesus monkey at 0.4 mg/kg, po; type: ADME, organism-based, Macaca mulatta; set-up: dose 0.4 mg/kg, route oral; details: in vivo; summary of the method: as §6
[28] = Oral bioavailability in rhesus monkey at 0.4 mg/kg; type: ADME, organism-based, Macaca mulatta; details: in vivo; summary of the method: as §2
[29] = tested on: Rhesus monkey; assay: Dose normalized AUC in rhesus monkey at 0.4 mg/kg, po; type: ADME, organism-based, Macaca mulatta; set-up: dose 0.4 mg/kg, route oral; details: in vivo; summary of the method: as §6
[30] = Plasma concentration in dog at 1 mg/kg, iv administered for 30 mins; type: ADME, organism-based, Canis lupus familiaris; set-up: dose 1 mg/kg, route intravenous
Summary of the method: (§7)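 Anesthetized dogs given iv infusions, each spread evenly over 30 min, at rising cumulative doses of 1, 3 and 10 mg/kg. Peak plasma levels were measured during each dose. Arterial pressure, heart rate and ECG intervals (PR, QRS, QTc) were monitored against vehicle-treated dogs.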

[31] = Plasma concentration in dog at 3 mg/kg, iv administered for 30 mins; type: ADME, organism-based, Canis lupus familiaris; set-up: dose 3 mg/kg, route intravenous; summary of the method: as §7
[32] = Plasma concentration in dog at 10 mg/kg, iv administered for 30 mins; type: ADME, organism-based, Canis lupus familiaris; set-up: dose 10 mg/kg, route intravenous; summary of the method: as §7
[33] = Cmax in Beagle dog at 0.4 mg/kg, po; details: in vivo
[34] = tested on: Canis familiaris; assay: Dose normalized AUC in Beagle dog at 0.4 mg/kg, po; details: in vivo

Structure (SMILES): CC1(C)CC(NC(=O)CC(O)C(F)(F)F)c2cc(-c3ccc(Cl)cc3)c(-c3ccc(Cl)cc3Cl)nc2O1 (racemic) [N-[6-(4-CHLOROPHENYL)-7-(2,4-DICHLOROPHENYL)-2,2-DIMETHYL-3,4-DIHYDRO-2H-PYRANO[2,3-B]PYRIDINE-4-YL]-4,4,4-TRIFLUORO-3-HYDROXYBUTANAMIDE (DIASTEREOMERIC MIX)]
half-life [17]: 8.2 h | bioavailability [18]: 41%

Structure (SMILES): CC(O)C(=O)NC1CC(C)(C)Oc2nc(-c3ccc(Cl)cc3Cl)c(-c3ccc(Cl)cc3)cc21 (single isomer, unassigned)
half-life [17]: 7.9 h | bioavailability [18]: 100%

Structure (SMILES): CC1(C)C[C@@H](NC(=O)c2ccccc2O)c2cc(-c3ccc(Cl)cc3)c(-c3ccc(Cl)cc3Cl)nc2O1
half-life [17]: 1.9 h | bioavailability [18]: 1%

Now from value to compound:

Kp at 4 h [1]: 0.66 | CL/F [2]: 2.3 mL/min/kg | concentration at 18 h [3]: 180 nM | concentration at 18 h [4]: 110 nM | Kp at 18 h [5]: 0.63 | concentration at 24 h [6]: 135 nM | concentration at 24 h [7]: 74 nM | Kp at 24 h [8]: 0.55 | remaining at 72 h [9]: 30% | concentration at 4 h [10]: 410 nM | concentration at 4 h [11]: 270 nM | concentration at 4 h [12]: 300 nM | concentration at 4 h [13]: 1400 nM | Kp at 4 h [14]: 4.66 | clearance [15]: 4.5 mL/min/kg | Vd [16]: 3 L/kg | half-life [17]: 8.5 h | bioavailability [18]: 91% | AUC [19]: 11 µM·kg·h/mg | Cmax [20]: 1030 nM | clearance [21]: 1.1 mL/min/kg | Vd [22]: 5.7 L/kg | half-life [23]: 60 h | bioavailability [24]: 65% | Vdss [25]: 2.4 L/kg | half-life [26]: 15 h | Cmax [27]: 90 nM | bioavailability [28]: 46% | AUC [29]: 6.1 µM·kg·h/mg | concentration at 0.5 h [30]: 1630 nM | concentration at 0.5 h [31]: 3260 nM | concentration at 0.5 h [32]: 6960 nM | Cmax [33]: 150 nM | AUC [34]: 18 µM·kg·h/mg
Structure (SMILES): Cc1cc(C(=O)N[C@@H]2CC(C)(C)Oc3nc(-c4ccc(Cl)cc4Cl)c(-c4ccc(Cl)cc4)cc32)n[nH]1

half-life [17]: 7.4 h | bioavailability [18]: 5%
Structure (SMILES): CC1(C)C[C@@H](NC(=O)c2ccccc2N)c2cc(-c3ccc(Cl)cc3)c(-c3ccc(Cl)cc3Cl)nc2O1
